Screening results: PubChem, Johns Hopkins Ion Channel Center
MrgX1 antagonist = human MrgX1 receptor antagonism, primary screen; MRGX1-HEK293 calcium flux, Fluo-4, BAM8-22 antagonism; active compounds read low; B-score at 10 µM; hit rate 1.3% among 310,000;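 active means calcium-response B-score plate-corrected more than 3 library SD below zero, starting fluorescence within 5 deviations, no agonist response on first addition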;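 further: peak minus trough fluorescence over baseline after final BAM8-22 challenge near maximal dose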
Target sequence (Q96LB2 whole entry, looked up): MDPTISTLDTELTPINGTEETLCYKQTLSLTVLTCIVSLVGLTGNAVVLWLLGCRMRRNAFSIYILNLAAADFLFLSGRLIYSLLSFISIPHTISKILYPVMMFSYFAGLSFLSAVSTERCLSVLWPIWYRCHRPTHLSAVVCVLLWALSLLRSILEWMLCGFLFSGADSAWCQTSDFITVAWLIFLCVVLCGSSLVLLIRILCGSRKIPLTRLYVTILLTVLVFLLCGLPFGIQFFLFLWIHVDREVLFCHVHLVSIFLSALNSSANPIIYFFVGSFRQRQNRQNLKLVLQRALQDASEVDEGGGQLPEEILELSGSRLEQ
RGS4 act = RGS4 potentiation or activation | HEK293 M3R/inducible RGS4, carbachol calcium flux Fluo4; active compounds read low | B-score at 10 µM | hit rate 0.92% among 310,000;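 active means B-score of the integrated calcium signal more than 4 SD below the library mean, with starting fluorescence not abnormally high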;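 further: negative B-score means reduced calcium response which marks RGS4 activation or potentiation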
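System – HEK293 FlpIn-TREx cells, stable M3R, doxycycline-inducible RGS4 · Reagent – ECmax carbachol challenge · Times – compound preincubation 20 min at room temperature before agonist · Technique – Fluo4 fluorescence kinetic imaging of calcium · Measure – B score of integrated Fluo4 ratio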
MrgX1 agonist = human MrgX1 receptor agonism, primary screen; hit rate 0.44% among 310,000; Q96LB2; MrgX1-HEK293 cells, Fluo-4 calcium fluorescence, agonist mode; active compounds read high; AID 588627; B-score at 10 µM;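 active means calcium response B-score plate-corrected fluorescence ratio at least 3 library SD, with starting fluorescence B-score inside 5 SD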
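Assay system: stable human MrgX1 HEK293 cell line. Quantity: 15,000 cells per well. Schedule: cells plated overnight, dye loaded 0.5 h 37 °C, 0.5 h room temperature. Detection: Fluo-4 NW calcium-flux fluorescence, kinetic read. Read-out basis: peak-minus-minimum fluorescence over baseline, converted to B scores. Control set: positive and negative control wells on each plate.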
MrgX1 PAM = human MrgX1 positive allosteric modulation, primary screen. B-score at 10 µM. Q96LB2. hit rate 0.63% among 310,000. MrgX1-HEK293, Fluo-4 calcium flux, FDSS; active compounds read high;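 active means plate-corrected calcium response at least 3 library SD above typical, normal starting fluorescence, not activating the receptor alone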;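 further: compound read alongside a low EC10 to EC30 dose of BAM8-22 agonist; peak minus trough fluorescence over baseline measured at the second addition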
RGS4 inh = inhibitors of human RGS4; HEK293 M3R/RGS4 inducible, Fluo-4 calcium flux; active compounds read high; triggered by carbachol at its EC20; B-score at 10 µM; hit rate 0.45% among 310,000; AID 463165;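 active means B-score, a plate-corrected calcium signal, over three deviations above library mean, with baseline fluorescence within five deviations of library mean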;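 further: RGS4 expression induced by doxycycline in cells with stable M3 receptor; B-score is computed from the integrated fluorescence ratio over baseline after carbachol; higher B-score means a larger calcium signal and so more RGS4 inhibition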
Target sequence (P49798 whole entry, looked up): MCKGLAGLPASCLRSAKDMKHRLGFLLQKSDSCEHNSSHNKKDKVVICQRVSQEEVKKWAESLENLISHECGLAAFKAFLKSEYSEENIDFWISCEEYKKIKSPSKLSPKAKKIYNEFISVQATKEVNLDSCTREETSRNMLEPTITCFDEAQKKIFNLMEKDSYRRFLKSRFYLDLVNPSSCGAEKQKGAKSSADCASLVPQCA
MrgX1 antag conf = reconfirmed antagonist of human MrgX1 receptor signaling; MrgX1-HEK293, BAM8-22 calcium flux, Fluo-4; active compounds read low; shares compounds with MrgX1 antagonist; remaining BAM8-22 calcium response % of control (active compounds read low), % at 10 µM; hit rate 19% among 2,300;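 active means remaining agonist calcium response no higher than 100% minus 3 SD of agonist-only control wells, with starting fluorescence near control levels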;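 further: agonist BAM8-22 given at a near maximal EC90 to ECmax level; peak minus minimum fluorescence divided by baseline after agonist addition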
HEK293 Ca flux = MrgX1 antagonist counter-screen hit in parental HEK293 cells; shares compounds with MrgX1 antagonist; Fluo-4 calcium fluorescence, FDSS; fluorescence ratio F(max-min)/F0 at 10 µM; hit rate 2% among 4,000; AID 624111;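 active means duplicate-averaged calcium fluorescence ratio at least three times the standard deviation of buffer wells, a nonspecific response in parental cells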
HEK293 Ca counter = MrgX1 allosteric activator counter-screen hit in parental HEK293 cells | shares compounds with MrgX1 antagonist | parental HEK293 calcium flux, Fluo-4 fluorescence ratio; active compounds read high | fluorescence ratio F(max-min)/F0 at 10 µM | hit rate 0.4% among 4,000 | AID 624114;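 active means calcium fluorescence ratio, averaged over duplicates, at least 3 SD of the buffer-well ratio, meaning a nonspecific response in receptor-free cells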;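 further: untransfected parental HEK293 lacking MrgX1 used as counterscreen for MrgX1 allosteric activators; fluorescence change taken during the second addition on a kinetic imager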
HEK293 Ca cntr2 = counter-screen for MrgX1 activators: effect in parental HEK293 cells | shares compounds with MrgX1 antagonist | Fluo-4 calcium fluorescence (FDSS); active compounds read high | fluorescence ratio F(max-min)/F0 at 10 µM | hit rate 8.7% among 4,000 | AID 624115;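 active means calcium fluorescence ratio at least three times the spread of buffer wells, meaning a non-specific response in parental cells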
Numbers without * were called inactive; i = inactive; / = no result shown. In the library only some 3.5% were active in any assay of this set; here they are far more common.

SMILES | MrgX1 antagonist | RGS4 act | MrgX1 agonist | MrgX1 PAM | RGS4 inh | MrgX1 antag conf | HEK293 Ca flux | HEK293 Ca counter | HEK293 Ca cntr2
O=C(CN1CCCCCC1)NC(c1ccccc1)c1ccccc1 | i | i | i | i | i | / | / | / | /
CCCc1nnc(SCc2ccc(OCC)cc2)n1N | -4.5* | i | i | i | i | i | i | i | i
C=CCn1c(SCC(=O)OCC)nc(C(F)(F)F)cc1=O | i | i | i | i | i | / | / | / | /
Cc1ccccc1-n1c(=O)cc(N2CCCCCC2)[nH]c1=O | -6* | i | i | i | i | i | i | i | i
CCN(CC)c1ccc(NC(=O)CSc2nc3ccccc3c(=O)n2-c2cc(S(=O)(=O)N(C)C)ccc2C)cc1 | i | i | i | i | i | / | / | / | /
Cc1nc(Cc2nnc(SC(C)C(=O)Nc3cccc(C#N)c3)o2)cs1 (stereo not drawn) | -5.9* | i | i | i | i | i | i | i | i
Cn1c(CC(=O)Nc2ccc(F)cc2)nnc1SCC(=O)Nc1nncs1 | i | i | i | i | i | / | / | / | /
Cc1ccccc1Cc1c(C)nc2ncnn2c1C | -7.8* | i | i | i | i | i | i | i | i
Cc1cccc(C(=O)Nc2nnc(SCC(=O)Nc3ccc4c(c3)oc3ccccc34)s2)c1 | -11* | i | i | i | i | i | i | i | i
O=C(Cc1cccs1)Nc1cccc(-c2nnc(-c3ccco3)o2)c1 | -7.4* | i | i | i | i | i | i | i | i
O=C(Nc1ccc(O)cc1)c1cc2ccccc2c(=O)s1 | i | i | i | i | i | / | / | / | /
COc1ccc(OC)c(Nc2nc3nonc3nc2N2CCCC(C)C2)c1 (stereo not drawn) | -5.5* | i | i | i | i | i | i | i | i
Nc1ccc(Oc2cccc(Oc3ccc(N)cc3)c2)cc1 | i | i | i | i | i | / | / | / | /
CC(C)c1ccc(O)c(NC(=O)c2cncc(Br)c2)c1 | -7.8* | i | i | i | i | i | i | i | i
Cc1cccc(C)c1NC(=O)NC1CC2CCC(C1)N2Cc1cccs1 (stereo not drawn) | -7.5* | i | i | i | i | i | i | i | i
Cc1c(C(=O)Nc2ccc3c(c2)OCO3)sc2ncn(CC(=O)N3CC(C)CC(C)C3)c(=O)c12 (stereo not drawn) | -6.5* | i | i | i | i | 83%* | i | i | i
O=C(Nc1ccc(Cl)c(Cl)c1)Nc1ccccc1NS(=O)(=O)c1cccs1 | -7.3* | i | i | i | i | 74%* | i | i | i
c1coc(CNc2c3c(nc4ccccc24)CCC3)c1 | -5.5* | i | i | i | i | i | i | i | i
O=C(CN1C(=O)NC2(CCCc3ccccc32)C1=O)N1CCc2ccccc2C1 (stereo not drawn) | -9.3* | i | i | i | i | 85%* | i | i | i
O=C(Nc1ccc(S(=O)(=O)Nc2nccs2)cc1)c1cc(-c2ccccc2)nc2ccccc12 | i | i | i | i | i | / | / | / | /
Cc1ccccc1CN1CCN(S(=O)(=O)c2cccc3nsnc23)CC1 | -11* | i | i | i | i | i | i | i | i
COc1cccc(N=C2NC(=O)/C(=C/c3cc([N+](=O)[O-])ccc3O)S2)c1 | -11* | i | i | i | i | i | i | i | i
COC(=O)c1ccc(C2SCC(=O)N2Cc2ccccc2)cc1 (stereo not drawn) | i | i | i | i | i | / | / | / | /
CCCCN(C)C(=S)Nc1ccc(Oc2ccccc2)cc1 | -6.3* | i | i | i | i | i | i | i | i
O=C(NCc1cccs1)C1CC(=O)N(c2ccc(Cl)cc2)C1 (stereo not drawn) | i | i | i | i | i | / | / | / | /
SMILES | MrgX1 antagonist | RGS4 act | MrgX1 agonist | MrgX1 PAM | RGS4 inh | MrgX1 antag conf | HEK293 Ca flux | HEK293 Ca counter | HEK293 Ca cntr2
O=C(NCc1ccccc1)c1cccc(COc2cccc(Cl)c2)c1 | -4.6* | i | i | i | i | i | i | i | i
CCCn1c(O)c(N=NC(=O)c2cccnc2)c2cc(Br)ccc21 | i | i | i | i | i | / | / | / | /
COc1ccc2nc(NC(=O)c3ccccc3O)sc2c1 | i | i | i | i | i | / | / | / | /
OCCN1CCN(C2Cc3cc(Cl)ccc3Sc3ccc(Cl)cc32)CC1 (stereo not drawn) (tested in a mixture with another compound) | i | i | i | i | i | / | / | / | /
Cc1ccc(-c2nc(NC(=O)CSc3nnnn3-c3ccccc3)ns2)cc1 | -6.7* | i | i | i | i | i | i | i | i
CC(=O)c1cn(-c2ccc(Cl)cc2)c(=O)n(Cc2ccc(Br)cc2)c1=O | i | i | i | i | i | / | / | / | /
CCC(=O)Nc1nc(N)n(-c2ccccc2)n1 | -6.9* | i | i | i | i | i | i | i | i
COc1ccc(N2C(=S)NC(C)(C)CC2(C)c2ccc(OC(C)=O)cc2OC(C)=O)cc1 (stereo not drawn) | -4.6* | i | i | i | i | i | i | i | i
CC(C)/C=C(/C(=O)c1ccc(Cl)cc1Cl)n1cncn1 | i | i | i | i | i | / | / | / | /
Cc1ccc(Cl)c(OCC(=O)Nc2cccnc2)c1 | i | i | i | i | i | / | / | / | /
Oc1cccc(C(O)CNCc2ccc(OCc3ccc(Cl)cc3Cl)cc2)c1 (stereo not drawn) | i | i | i | i | i | / | / | / | /
COC(=O)c1sc(N2C(=O)C(O)=C(C(=O)c3ccc(C)o3)C2c2ccc(F)cc2)nc1C (stereo not drawn) | i | i | i | i | i | / | / | / | /
CCOC(=O)c1ccc(-c2c(C(=O)OCC)oc3cc(O)c(CC)cc3c2=O)o1 | -4.8* | i | i | i | i | 80%* | i | i | i
CC(C)Cc1ccc(C(C)C(=O)Nc2nccs2)cc1 (stereo not drawn) | -4.7* | i | i | i | i | 72%* | i | i | i
